In the library only some 2.6% were active in any assay of this set; here they are far more common.
V1aR counter – activates human V1a receptor in oxytocin agonist counter-screen; hit rate 0.25% among 320,000; activation, % at 3 µM; CHO-V1R cells, Fluo-8 calcium fluorescence, agonist mode; 0% DMSO, 100% 3 nM vasopressin; AID 2797;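 active means activation above the mean activation of all tested compounds plus 3 SD, per screening run, cut at about 20% in these data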;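 further: signal is peak over basal fluorescence ratio across a 100 second FLIPR read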
OX1R antag-1 – blocks the human orexin 1 receptor; OX1R-expressing cells, FRET antagonist read-out; inhibition, % at 6.6 µM; hit rate 1.8% among 330,000; in the data active means inhibition mostly above about 38%, no sharp cut-off; inactive means mostly below about 40%
OX1R antag-2 – blocks the human orexin 1 receptor; O43613; CHO/OX1R cells, Fluo-8 calcium fluorescence, orexin A; inhibition, % at 5 µM; hit rate 0.43% among 330,000; AID 434989;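 active means inhibition above its plate's threshold, mean inhibition of all tested compounds on the plate plus 3 SD, cut at about 37% in these data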
OXTR potentiate – human OXTR potentiation; P30559; CHO-OTR cells, Fluo-8 calcium fluorescence, potentiator mode; 0% = oxytocin EC15, 100% = EC100; activation, % at 3 µM; hit rate 0.061% among 320,000; AID 2445;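 active means activation above that plate's cutoff, the mean activation of tested compounds plus 3 SD, cut at about 6.6% in these data, passing the limit was not always enough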
Target sequence (P30559 whole entry, looked up): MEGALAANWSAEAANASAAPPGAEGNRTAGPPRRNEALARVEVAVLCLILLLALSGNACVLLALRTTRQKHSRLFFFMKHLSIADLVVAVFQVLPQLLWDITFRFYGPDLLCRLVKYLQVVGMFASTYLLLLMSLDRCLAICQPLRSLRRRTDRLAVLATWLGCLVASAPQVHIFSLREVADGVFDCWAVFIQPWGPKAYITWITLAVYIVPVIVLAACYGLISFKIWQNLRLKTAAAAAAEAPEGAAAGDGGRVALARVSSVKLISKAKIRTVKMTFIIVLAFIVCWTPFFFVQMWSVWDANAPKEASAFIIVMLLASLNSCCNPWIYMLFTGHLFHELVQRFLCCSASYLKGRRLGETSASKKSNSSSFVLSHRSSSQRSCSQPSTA
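assay system = CHO-OTR cells, human receptor | schedule = compound 6 min at room temperature before oxytocin, 100 s read | detection = Fluo-8 intracellular calcium fluorescence, ex 470-495, em 515-575 nm | evaluation = normalized max/min fluorescence ratio, % activation | control set = EC15 oxytocin alone as 0%, 75 nM oxytocin (EC100) as 100%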
OXTR agonist – activates the human oxytocin receptor; hit rate 0.32% among 320,000; CHO-OTR cells, Fluo-8 calcium fluorescence; normalized: DMSO 0%, oxytocin 100%; P30559; activation, % at 3 µM;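 active means activation above the mean of all tested compounds plus 3 SD, cutoff set per screening run, cut at about 20% in these data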;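 further: peak over basal fluorescence ratio from a 100 s FLIPR kinetic read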
CHO parental Ca – signal in parental CHO cells, OX1R antagonist counter-screen; parental CHO-K1, ATP-induced calcium, Fluo-8 fluorescence; inhibition, % at 5.6 µM; hit rate 0.63% among 330,000;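 active means inhibition above that plate's mean sample inhibition plus 3 SD, cut at about 26% in these data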
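Material – parental CHO cells · Reagent – ATP stimulus · Compound – single nominal dose of 5.6 µM per compound · Detection – Fluo-8 fluorescence · Read-out basis – percent inhibition of calcium signal · Controls – ATP-challenged DMSO wells low, unchallenged DMSO wells high · Repeats – no replicates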
OX1R HTRF confirm – confirmation of human orexin 1 receptor antagonists, HTRF format; OX1R-expressing cells, HTRF antagonist assay; hit rate 49% among 1,800; shares compounds with OX1R antag-1; inhibition, % at 6.6 µM; AID 492964; in the data active means inhibition above about 55%;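 further: CHO cells expressing OX1R stimulated with orexin A at about EC80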
CHO-K1 HTRF – counter-screen: parental CHO-K1 HTRF response | shares compounds with OX1R antag-1 | parental CHO-K1 cells, HTRF counterscreen | inhibition, % at 6.6 µM | hit rate 48% among 1,800; in the data active means inhibition above about 17%
Numbers stand for hits.

How did O=C(Nc1ccc2nc(-c3ccc(Br)o3)[nH]c2c1)c1cccs1 do in these assays?
V1aR counter: inactive; OX1R antag-1: 83; OX1R antag-2: inactive; OXTR potentiate: inactive; OXTR agonist: inactive; CHO parental Ca: inactive; OX1R HTRF confirm: inactive; CHO-K1 HTRF: inactive

Results for C/C(CC(=O)NC12CC3CC(CC(C3)C1)C2)=N\NC(=O)c1ccc(C)cc1 ?
V1aR counter: inactive; OX1R antag-1: inactive; OX1R antag-2: inactive; OXTR potentiate: inactive; OXTR agonist: inactive; CHO parental Ca: inactive

Results for Cc1c(C(=O)NCc2ccc3c(c2)OCO3)oc2ccc(Br)cc12 ?
V1aR counter: inactive; OX1R antag-1: inactive; OX1R antag-2: inactive; OXTR potentiate: inactive; OXTR agonist: inactive; CHO parental Ca: inactive

What do the screens show for `O=C(Cc1ccccc1)N/N=C/c1ccc([N+](=O)[O-])s1`?
V1aR counter: inactive; OX1R antag-1: inactive; OX1R antag-2: inactive; OXTR potentiate: inactive; OXTR agonist: inactive; CHO parental Ca: inactive

Results for CCCCNC1=CC(=O)C(=O)c2ccccc21 ?
V1aR counter: inactive; OX1R antag-1: 161; OX1R antag-2: inactive; OXTR potentiate: inactive; OXTR agonist: inactive; CHO parental Ca: inactive; OX1R HTRF confirm: 88; CHO-K1 HTRF: 101

Results for COc1ccccc1NC1=C(N2CCCCC2)C(=O)c2ccccc2C1=O ?
V1aR counter: inactive; OX1R antag-1: 79; OX1R antag-2: inactive; OXTR potentiate: inactive; OXTR agonist: inactive; CHO parental Ca: inactive; OX1R HTRF confirm: inactive; CHO-K1 HTRF: 31

Results for CCN(CC)C(=O)[C@H]1C[C@H](CC(=O)NC(C)(C)C)C(=O)N2CCc3c([nH]c4ccc(Cl)cc34)[C@]12C ?
OX1R antag-1: inactive; OX1R antag-2: inactive; CHO parental Ca: inactive

What do the screens show for `COc1ccc(-n2c(C)cc(/C=N/Nc3nnc(C)n3N)c2C)cc1`?
V1aR counter: inactive; OX1R antag-1: 108; OX1R antag-2: inactive; OXTR potentiate: inactive; OXTR agonist: inactive; CHO parental Ca: inactive; OX1R HTRF confirm: inactive; CHO-K1 HTRF: inactive

Results for Cc1ccc(S(=O)(=O)NCCOc2nc(N(C)C)nc(N(C)C)n2)cc1 ?
V1aR counter: inactive; OX1R antag-1: 90; OX1R antag-2: inactive; OXTR potentiate: inactive; OXTR agonist: inactive; CHO parental Ca: inactive; OX1R HTRF confirm: 64; CHO-K1 HTRF: inactive

How did CCOC(=O)C1=C(C)NC(C)=C(C(=O)OCC)C1C(=O)OCC(=O)NC1CCCCC1 do in these assays?
V1aR counter: inactive; OX1R antag-1: inactive; OX1R antag-2: inactive; OXTR potentiate: inactive; OXTR agonist: inactive; CHO parental Ca: inactive

Results for C[C@@H](NC(=O)C1(c2ccccc2)CCN(C(=O)OC(C)(C)C)CC1)C(=O)N[C@@H](C(=O)O)c1ccccc1 ?
V1aR counter: inactive; OX1R antag-1: 87; OX1R antag-2: inactive; OXTR potentiate: inactive; OXTR agonist: inactive; CHO parental Ca: inactive; OX1R HTRF confirm: inactive; CHO-K1 HTRF: inactive

What do the screens show for `CN1CCN(C2=C(NS(=O)(=O)c3cccs3)C(=O)c3ccccc3C2=O)CC1`?
V1aR counter: inactive; OX1R antag-1: 132; OX1R antag-2: inactive; OXTR potentiate: inactive; OXTR agonist: inactive; CHO parental Ca: inactive; OX1R HTRF confirm: 62; CHO-K1 HTRF: 99

How did O=C(CSc1nnc2ccccn12)NNC(=O)c1ccc([N+](=O)[O-])cc1 do in these assays?
V1aR counter: inactive; OX1R antag-1: 97; OX1R antag-2: inactive; OXTR potentiate: inactive; OXTR agonist: inactive; CHO parental Ca: inactive; OX1R HTRF confirm: inactive; CHO-K1 HTRF: 36

How did CC(=O)Nc1ccc(/C=C/c2ccc3cccc([N+](=O)[O-])c3n2)cc1 do in these assays?
V1aR counter: inactive; OX1R antag-1: 87; OX1R antag-2: inactive; OXTR potentiate: inactive; OXTR agonist: inactive; CHO parental Ca: inactive; OX1R HTRF confirm: 62; CHO-K1 HTRF: inactive

What do the screens show for `Cc1n[nH]c(C)c1N1C(=O)c2cccc3c(Br)ccc(c23)C1=O`?
V1aR counter: inactive; OX1R antag-1: 80; OX1R antag-2: inactive; OXTR potentiate: inactive; OXTR agonist: inactive; CHO parental Ca: inactive; OX1R HTRF confirm: inactive; CHO-K1 HTRF: 40

What do the screens show for `COc1ccc(/C=C2\Oc3ccccc3C2=O)cc1`?
V1aR counter: inactive; OX1R antag-1: inactive; OX1R antag-2: inactive; OXTR potentiate: inactive; OXTR agonist: inactive; CHO parental Ca: inactive

What do the screens show for `O=S1(=O)CCOC[C@H](CC2CCCCC2)N1Cc1ccccc1`?
V1aR counter: inactive; OX1R antag-1: inactive; OX1R antag-2: inactive; OXTR potentiate: inactive; OXTR agonist: inactive; CHO parental Ca: inactive

What do the screens show for `Cc1ccccc1N=C1c2cc([N+](=O)[O-])ccc2-c2ncccc21`?
V1aR counter: inactive; OX1R antag-1: 160; OX1R antag-2: inactive; OXTR potentiate: inactive; OXTR agonist: inactive; CHO parental Ca: inactive; OX1R HTRF confirm: inactive; CHO-K1 HTRF: 42

Results for CCc1nc(SCC(=O)Nc2nc3c(s2)CCCC3)c2ccccc2n1 ?
V1aR counter: inactive; OX1R antag-1: inactive; OX1R antag-2: inactive; OXTR potentiate: inactive; OXTR agonist: inactive; CHO parental Ca: inactive

What do the screens show for `O=C(NCCCN1CCOCC1)c1sc2cc([N+](=O)[O-])ccc2c1Cl`?
V1aR counter: inactive; OX1R antag-1: 93; OX1R antag-2: inactive; OXTR potentiate: inactive; OXTR agonist: inactive; CHO parental Ca: inactive; OX1R HTRF confirm: inactive; CHO-K1 HTRF: 56

How did COc1ccccc1CCNC(=O)Cn1ccc2cc(S(=O)(=O)N3CCC(C)CC3)ccc21 do in these assays?
V1aR counter: inactive; OX1R antag-1: inactive; OX1R antag-2: inactive; OXTR potentiate: inactive; OXTR agonist: inactive; CHO parental Ca: inactive

Results for CCN1C(=O)c2cccc3c(NC(=O)C(C)(C)C)ccc1c23 ?
V1aR counter: inactive; OX1R antag-1: inactive; OX1R antag-2: inactive; OXTR potentiate: inactive; OXTR agonist: inactive; CHO parental Ca: inactive

How did CCCn1c(SCC(=O)Nc2nnc(-c3ccccc3)s2)nnc1-c1ccccn1 do in these assays?
V1aR counter: inactive; OX1R antag-1: 78; OX1R antag-2: inactive; OXTR potentiate: inactive; OXTR agonist: inactive; CHO parental Ca: inactive; OX1R HTRF confirm: 65; CHO-K1 HTRF: inactive

How did CCOC(=O)c1c(NC(=O)CSc2c[nH]c3ccccc23)sc2c1CCCC2 do in these assays?
V1aR counter: inactive; OX1R antag-1: inactive; OX1R antag-2: inactive; OXTR potentiate: inactive; OXTR agonist: inactive; CHO parental Ca: inactive

Results for O=[N+]([O-])c1ccc(NCCCN2CCOCC2)c([N+](=O)[O-])c1 ?
V1aR counter: inactive; OX1R antag-1: 171; OX1R antag-2: inactive; OXTR potentiate: inactive; OXTR agonist: inactive; CHO parental Ca: inactive; OX1R HTRF confirm: inactive; CHO-K1 HTRF: 72
